Data: ChEMBL document CHEMBL5653631, “A Potent and Selective ULK1 Inhibitor Suppresses Autophagy and Sensitizes Cancer Cells to Nutrient Stress” (iScience, 2018)

What was measured:
[1] = target: Serine/threonine-protein kinase MAK (Homo sapiens) (UniProt P20794); assay: Inhibition of human recombinant MAK at 500 nM related to control ULK1
[2] = target: T1, Activin receptor type-1B (Homo sapiens) (UniProt P36896); assay: Inhibition of human recombinant ALK4 at 500 nM related to control ULK1
T1 sequence (whole entry): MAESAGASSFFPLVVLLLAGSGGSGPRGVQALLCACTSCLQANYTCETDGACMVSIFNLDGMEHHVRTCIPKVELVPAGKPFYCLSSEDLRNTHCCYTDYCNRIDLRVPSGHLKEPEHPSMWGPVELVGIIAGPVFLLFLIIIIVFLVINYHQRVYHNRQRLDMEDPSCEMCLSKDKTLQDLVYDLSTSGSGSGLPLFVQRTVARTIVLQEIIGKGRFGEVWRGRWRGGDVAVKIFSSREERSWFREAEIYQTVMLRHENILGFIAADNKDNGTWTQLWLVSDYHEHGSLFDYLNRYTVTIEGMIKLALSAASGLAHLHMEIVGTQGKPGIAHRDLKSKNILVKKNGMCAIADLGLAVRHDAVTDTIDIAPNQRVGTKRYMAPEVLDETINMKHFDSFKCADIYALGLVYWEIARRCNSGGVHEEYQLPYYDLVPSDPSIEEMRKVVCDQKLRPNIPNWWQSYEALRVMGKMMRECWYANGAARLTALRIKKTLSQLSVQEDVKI
Summary of the method: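 Panel of 327 recombinant human kinases, each assayed in vitro by radiometric activity assay in duplicate at a single inhibitor concentration per compound, chosen with reference to its ULK1 inhibition. Activity remaining was expressed as percent of vehicle control, and percent inhibition was calculated as 100 minus percent activity remaining.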

[3] = target: T2, Inhibitor of nuclear factor kappa-B kinase subunit alpha (Homo sapiens) (UniProt O15111); assay: Inhibition of human recombinant IKKa at 15 nM related to control ULK1
T2 sequence (whole entry): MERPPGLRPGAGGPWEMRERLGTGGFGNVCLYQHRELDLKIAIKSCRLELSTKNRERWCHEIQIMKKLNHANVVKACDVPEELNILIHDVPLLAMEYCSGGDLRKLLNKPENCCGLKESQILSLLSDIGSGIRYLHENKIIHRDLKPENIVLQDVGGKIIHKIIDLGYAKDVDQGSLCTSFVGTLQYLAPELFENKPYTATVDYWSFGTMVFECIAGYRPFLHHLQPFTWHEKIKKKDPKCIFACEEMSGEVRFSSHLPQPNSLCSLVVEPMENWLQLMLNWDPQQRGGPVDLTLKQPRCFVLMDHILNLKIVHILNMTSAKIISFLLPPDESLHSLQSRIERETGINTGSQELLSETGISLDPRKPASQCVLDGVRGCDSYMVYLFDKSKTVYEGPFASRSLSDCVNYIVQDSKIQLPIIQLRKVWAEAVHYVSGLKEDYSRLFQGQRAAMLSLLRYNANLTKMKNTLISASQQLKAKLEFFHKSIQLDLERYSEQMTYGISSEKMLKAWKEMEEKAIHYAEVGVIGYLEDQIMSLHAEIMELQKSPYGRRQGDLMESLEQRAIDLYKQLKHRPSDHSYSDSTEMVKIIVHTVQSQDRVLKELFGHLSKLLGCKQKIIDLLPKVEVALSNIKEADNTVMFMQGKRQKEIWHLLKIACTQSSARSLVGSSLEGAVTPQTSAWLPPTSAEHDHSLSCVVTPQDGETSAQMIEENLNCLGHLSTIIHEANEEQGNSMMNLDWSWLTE

[4] = target: T3, Serine/threonine-protein kinase TAO3 (Homo sapiens) (UniProt Q9H2K8); assay: Inhibition of human recombinant TAO3 at 40 nM related to control ULK1
T3 sequence (whole entry): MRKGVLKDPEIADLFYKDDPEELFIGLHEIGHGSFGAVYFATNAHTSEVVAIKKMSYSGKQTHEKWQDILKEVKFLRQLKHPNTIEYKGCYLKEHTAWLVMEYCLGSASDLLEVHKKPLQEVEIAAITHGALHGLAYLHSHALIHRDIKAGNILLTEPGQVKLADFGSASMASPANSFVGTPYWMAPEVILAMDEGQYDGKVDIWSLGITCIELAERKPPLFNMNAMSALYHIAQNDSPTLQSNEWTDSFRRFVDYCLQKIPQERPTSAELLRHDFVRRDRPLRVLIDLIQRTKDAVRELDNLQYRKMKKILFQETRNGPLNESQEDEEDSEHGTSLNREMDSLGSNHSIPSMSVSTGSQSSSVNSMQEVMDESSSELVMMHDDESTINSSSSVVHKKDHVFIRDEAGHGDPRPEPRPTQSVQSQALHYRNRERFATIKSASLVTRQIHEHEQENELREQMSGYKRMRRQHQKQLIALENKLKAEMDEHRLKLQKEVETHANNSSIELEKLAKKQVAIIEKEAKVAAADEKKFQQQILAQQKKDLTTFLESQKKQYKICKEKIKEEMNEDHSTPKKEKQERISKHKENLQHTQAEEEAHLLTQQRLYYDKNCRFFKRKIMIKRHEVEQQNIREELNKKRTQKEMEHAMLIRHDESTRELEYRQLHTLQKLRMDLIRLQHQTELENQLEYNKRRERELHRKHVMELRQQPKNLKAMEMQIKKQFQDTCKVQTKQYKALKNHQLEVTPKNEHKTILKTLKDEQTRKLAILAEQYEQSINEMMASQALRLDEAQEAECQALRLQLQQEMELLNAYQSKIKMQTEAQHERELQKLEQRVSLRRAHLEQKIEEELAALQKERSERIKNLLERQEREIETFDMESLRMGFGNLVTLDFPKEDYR

Chain of Serine/threonine-protein kinase MAK (Homo sapiens) (P20794 whole entry, looked up): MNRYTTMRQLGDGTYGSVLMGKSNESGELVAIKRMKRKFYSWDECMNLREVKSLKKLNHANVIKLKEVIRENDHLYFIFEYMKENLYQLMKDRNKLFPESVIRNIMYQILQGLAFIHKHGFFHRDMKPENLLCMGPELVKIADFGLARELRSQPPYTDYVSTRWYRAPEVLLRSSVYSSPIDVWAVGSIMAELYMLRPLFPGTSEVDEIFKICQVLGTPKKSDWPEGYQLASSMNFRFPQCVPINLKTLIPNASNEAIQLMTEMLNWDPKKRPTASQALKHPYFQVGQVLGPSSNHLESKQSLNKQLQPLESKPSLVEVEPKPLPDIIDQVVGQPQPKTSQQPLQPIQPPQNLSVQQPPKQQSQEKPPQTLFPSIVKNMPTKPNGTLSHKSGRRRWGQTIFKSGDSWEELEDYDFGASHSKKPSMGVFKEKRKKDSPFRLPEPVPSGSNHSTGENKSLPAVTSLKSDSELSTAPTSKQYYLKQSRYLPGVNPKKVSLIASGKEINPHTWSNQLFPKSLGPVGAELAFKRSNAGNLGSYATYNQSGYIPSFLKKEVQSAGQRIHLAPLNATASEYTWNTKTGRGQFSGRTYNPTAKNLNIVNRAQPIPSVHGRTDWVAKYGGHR

## CNC(=O)c1ccccc1Oc1nc(Nc2cc(OC)c(OC)c(OC)c2)ncc1Br
[1]
  fold change (FC): 0.49
[2]
  fold change (FC): 0.2

## CC(C)[C@H](NC(=O)c1cc(-c2cnn3cc(-c4ccc(OCCN5CCCCC5)cc4)cnc23)cs1)C(F)(F)F
[3]
  fold change (FC): 0.01

## O=C(N[C@@H](C1CC1)C(F)(F)F)c1cc(-c2cnn3cc(-c4ccc(F)cc4)cnc23)cs1
[4]
  fold change (FC): 0
